In one data set the test system is Ebolavirus. Put plainly: Antiviral activity against Ebola virus infected in human HuH7 cells assessed as reduction in viral infection pretreated for 2 hrs followed by viral infection and measured after 3 days by ZsGreen fluorescence assay. The conditions noted are these: Orthoebolavirus, Huh-7. The data set is classed as functional, organism-based.
Data set [1] can be described thus: Cytotoxicity against human Huh-7 cells assessed as reduction in cell viability incubated for 3 days by cell-titer glo assay. The class given is cell-based. The conditions noted are these: time 3 day. The essentials:
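Huh7 cells received compound but no virus, in parallel with the infection assay. Viability was read by CellTiter-Glo luminescence. CC50 was derived from a 4-parameter fit to semi-log concentration-response curves.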

A short description of data set [2]: Selectivity index, ratio of CC50 for human Huh-7 cells to EC50 for Ebola virus infected in human HuH7 cells. The class given is toxicity, cell-based. The conditions noted are these: read-out: Ratio CC50/EC50.
Data set [3] can be described thus: Inhibition of Ebolavirus glycoprotein transfected in human Huh-7 cells cotransfected with HIV luciferase reporter vector expressing plasmid assessed as reduction in virus entry measured after 3 days by Bright-Glo luciferase assay. The conditions noted are these: Orthoebolavirus, Huh-7, 72 h. The class given is cell-based. The essentials:
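Huh7 cells were preincubated with varying compound concentrations for 1 h at 37 C. HIV-based luciferase reporter particles pseudotyped with EBOV GP were then added. Firefly luciferase activity was measured by Bright-Glo 3 days later.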
Background: Reporter assays use an easily measured gene product as a stand-in for the process of interest.

The target in data set [4] is T1, NPC intracellular cholesterol transporter 1 (Homo sapiens) (UniProt O15118).
T1 sequence (whole entry): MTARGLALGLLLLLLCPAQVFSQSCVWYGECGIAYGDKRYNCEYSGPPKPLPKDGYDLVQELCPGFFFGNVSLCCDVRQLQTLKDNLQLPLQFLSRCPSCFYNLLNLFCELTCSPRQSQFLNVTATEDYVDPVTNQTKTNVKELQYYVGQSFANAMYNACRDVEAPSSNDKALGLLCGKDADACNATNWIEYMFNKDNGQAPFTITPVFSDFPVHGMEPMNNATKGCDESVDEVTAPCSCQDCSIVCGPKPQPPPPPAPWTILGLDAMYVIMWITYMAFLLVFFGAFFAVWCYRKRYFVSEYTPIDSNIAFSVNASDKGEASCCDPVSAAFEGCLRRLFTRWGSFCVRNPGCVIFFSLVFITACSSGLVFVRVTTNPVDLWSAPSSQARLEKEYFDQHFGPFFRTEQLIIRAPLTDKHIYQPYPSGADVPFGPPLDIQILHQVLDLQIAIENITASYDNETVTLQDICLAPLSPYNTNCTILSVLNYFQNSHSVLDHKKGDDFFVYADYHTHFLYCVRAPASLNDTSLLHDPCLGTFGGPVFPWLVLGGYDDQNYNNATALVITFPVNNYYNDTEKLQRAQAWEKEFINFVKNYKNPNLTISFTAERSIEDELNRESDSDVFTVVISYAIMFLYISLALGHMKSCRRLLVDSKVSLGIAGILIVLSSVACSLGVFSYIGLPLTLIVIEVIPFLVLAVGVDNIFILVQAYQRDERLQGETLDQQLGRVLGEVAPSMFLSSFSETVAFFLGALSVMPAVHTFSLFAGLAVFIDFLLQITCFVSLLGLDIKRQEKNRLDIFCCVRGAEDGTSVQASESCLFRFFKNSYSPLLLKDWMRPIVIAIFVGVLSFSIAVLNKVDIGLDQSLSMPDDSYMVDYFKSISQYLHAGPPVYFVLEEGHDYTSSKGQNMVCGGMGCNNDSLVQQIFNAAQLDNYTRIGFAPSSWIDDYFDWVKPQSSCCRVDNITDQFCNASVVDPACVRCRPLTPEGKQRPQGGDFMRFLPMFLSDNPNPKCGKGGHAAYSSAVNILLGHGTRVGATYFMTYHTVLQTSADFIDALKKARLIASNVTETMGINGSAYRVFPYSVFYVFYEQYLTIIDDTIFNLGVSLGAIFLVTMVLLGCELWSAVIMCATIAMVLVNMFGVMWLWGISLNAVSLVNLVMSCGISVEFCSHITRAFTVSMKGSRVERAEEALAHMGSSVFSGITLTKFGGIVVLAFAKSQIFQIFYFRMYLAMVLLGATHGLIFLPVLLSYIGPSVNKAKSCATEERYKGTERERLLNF
Put plainly: Inhibition of NPC1 in human HeLa cells assessed as increase in cholesterol accumulation in subcellular localization at 1 uM incubated for 24 hrs by filipin-staining based immunofluorescence assay. The data set is classed as cell-based. The essentials:
(§1)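 HeLa cells were exposed to compound for 24 h; DMSO vehicle was 0.1% (v/v) final. They were then stained with 0.5 mg/mL filipin in PBS plus 10% FCS for 2 h at RT and imaged on a high-content imager.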

In data set [5] the target is T1, NPC intracellular cholesterol transporter 1 (Homo sapiens). Briefly: Inhibition of NPC1 in human HeLa cells assessed as increase in cholesterol accumulation in subcellular localization at 5 uM incubated for 24 hrs by filipin-staining based immunofluorescence assay. The class given is cell-based. The essentials:
as §1

Active and inactive are the calls of the source. The rule behind the calls is not given here.

Turning to `CCOP(=O)(Cc1cccc(COc2ccccc2OC2CCN(Cc3ccc4nc(-c5ccc(OC(F)(F)F)cc5)[nH]c4c3)CC2)c1)OCC`, in the data set with Ebolavirus, the EC50 (usually the concentration that produces a half-maximal response) was 1970 nM. Further, the CC50 (in general, the concentration that lowers cell viability or growth by half) at 72 h in data set [1] amounted to 4230 nM. Further, in data set [2], the selectivity ratio was found to be 2.
The like results for `CCOP(=O)(Cc1cccc(COc2ccccc2CC2CCN(Cc3ccc4nc(-c5cccc(OC(F)(F)F)c5)[nH]c4c3)CC2)c1)OCC` were, in that order, 870 nM, 4450 nM and 5.
Take `CCOP(=O)(Cc1ccc(COc2ccccc2CC2CCN(Cc3ccc4nc(-c5ccccc5)[nH]c4c3)CC2)cc1)OCC`: the EC50 is 640 nM in the data set on Ebolavirus and 1350 nM in data set [3]. Also, the CC50 at 72 h in data set [1] was determined as 13200 nM. Also, the selectivity ratio in data set [2] was found to be 20. The inhibition result in data set [4] was “Active”.
On to `CCOP(=O)(Cc1ccc(COc2ccccc2OC2CCN(Cc3ccc4nc(-c5cccc(C(F)(F)F)c5)[nH]c4c3)CC2)cc1)OCC`, for which the EC50 in the data set on Ebolavirus is 29700 nM. Further, the CC50 at 72 h in data set [1] came to 100000 nM. Moreover, the selectivity ratio in data set [2] is 3.
Take `CCOP(=O)(Cc1ccc(COc2ccccc2OC2CCN(Cc3ccc4nc(-c5ccccc5)[nH]c4c3)CC2)cc1)OCC`: the EC50 in the data set on Ebolavirus was 2950 nM. Besides, in data set [1], the CC50 at 72 h stood at 14700 nM. Moreover, the selectivity ratio in data set [2] was 5.
The like results for `CCOP(=O)(Cc1ccc(COc2ccccc2OC2CCN(Cc3ccc4nc(-c5ccc(C(F)(F)F)cc5)[nH]c4c3)CC2)cc1)OCC` were, in that order, 1730 nM, 3820 nM and 2.
The matching figures for `CCOP(=O)(Cc1ccc(COc2ccccc2OC2CCN(Cc3ccc4nc(-c5ccc(OC(F)(F)F)cc5)[nH]c4c3)CC2)cc1)OCC`: 1190 nM, 4200 nM and 4.
The matching figures for `CN(C)CCOc1ccc(/C(=C(\CCCl)c2ccccc2)c2ccccc2)cc1`: 380 nM, 2500 nM and 7.
On to `CCOP(=O)(Cc1cccc(COc2ccccc2OC2CCN(Cc3ccc4nc(-c5ccccc5)[nH]c4c3)CC2)c1)OCC`, for which, in the data set on Ebolavirus, the EC50 amounted to 1880 nM. Moreover, the CC50 at 72 h in data set [1] is 13100 nM. Also, the selectivity ratio in data set [2] is 7.
Take `CCOP(=O)(Cc1cccc(COc2ccccc2CC2CCN(Cc3ccc4nc(-c5ccccc5)[nH]c4c3)CC2)c1)OCC`: the EC50 in the data set on Ebolavirus was 930 nM; in data set [3] it was 2920 nM. Further, the CC50 at 72 h in data set [1] worked out at 9170 nM. Moreover, the selectivity ratio in data set [2] came to 10. Besides, the inhibition result in data set [4] is “Active”.
With `CCN(CC)CCO[C@H]1CC[C@@]2(C)C(=CC[C@@H]3[C@@H]2CC[C@]2(C)C(=O)CC[C@@H]32)C1`, the inhibition entry in data set [5] was “Active”.
As to `CCOP(=O)(Cc1ccc(COc2ccccc2OC2CCN(Cc3ccc4nc(-c5cccc(OC(F)(F)F)c5)[nH]c4c3)CC2)cc1)OCC`, the EC50 in the data set on Ebolavirus came to 2950 nM. The CC50 at 72 h in data set [1] worked out at 14700 nM. In data set [2], the selectivity ratio is 5.

For the origin of these results see ChEMBL document CHEMBL4732182, “Design, synthesis and biological evaluation of 2-substituted-6-[(4-substituted-1-piperidyl)methyl]-1H-benzimidazoles as inhibitors of ebola virus infection” (Eur J Med Chem, 2021).
